Results on 16 compounds are retold here after ChEMBL document CHEMBL1142321, “Selection of a respiratory syncytial virus fusion inhibitor clinical candidate. 2. Discovery of a morpholinopropylaminobenzimidazole derivative (TMC353121)” (J Med Chem, 2008).

Series [1] concerns Respiratory syncytial virus. In words: Inhibition of RSV by MTT assay. Type of series: functional, organism-based. The following applies: human respiratory syncytial virus. The essentials: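 HeLaM epithelial-like cells infected with RSV with or without a range of compound concentrations; viability read by MTT after 1 week incubation. OD measured spectrophotometrically and pEC50 derived. Virus, cell and cytotoxicity controls on every plate, reference compounds in every test; runs failing control criteria rejected.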
Background: Formazan colour is commonly taken as a measure of viable cells.

The nature of series [2]: Cytotoxicity against human HeLaM cells by MTT assay. Type of series: functional, M-HeLa.
A short description of series [3]: Half life in Sprague-Dawley rat lung. In kind it is ADME, organism-based.

By EC50 is commonly meant the concentration that produces a half-maximal response. Read a low EC50 as an effect from little substance. As a reminder, the pCC50 is the negative decadic logarithm of the CC50, by convention in mol/L. Lower therefore signals a large CC50. Turning to `Cc1ccc(O)c(Cn2c(NC3CCN(C)CC3)nc3ccc(C(O)c4ccccc4)cc32)n1` (stereo unspecified), in series [1], the EC50 is 158 nM. This compound returned a negative-log CC50 (pCC50) in series [2] of less than 4.

As for `Cc1cccc(SCc2ccc3nc(NC4CCN(C)CC4)n(Cc4nc(C)ccc4O)c3c2)c1`, a half-maximal response in series [1] (EC50) required 251 nM. This compound also yielded a pCC50 in series [2] of 4.4.

Broadly, the half-life is the time needed for the level to fall by half in the phase considered. Regarding `Cc1ccc(O)c(Cn2c(NCCCN3CCOCC3)nc3ccc(CNc4ccccc4CCO)cc32)n1`, the EC50 in series [1] is 0.794 nM. In addition, the pCC50 in series [2] was 4.7. Also, the half-life in series [3] was 20.1 h.

Turning to `Cc1cccc(CCc2ccc3nc(NC4CCN(C)CC4)n(Cc4nc(C)ccc4O)c3c2)c1`, the 50% effective concentration (EC50) in series [1] was 20 nM. In series [2], this compound gave a pCC50 of 5.9.

In series [1], `Cc1cccc(/C=C/c2ccc3nc(NC4CCN(CCN)CC4)n(Cc4nc(C)ccc4O)c3c2)c1` had an EC50 of 3.16 nM. For the same compound, in series [2], the pCC50 worked out at 5.1.

In series [1], `Cc1ccc(O)c(Cn2c(NC3CCN(C)CC3)nc3ccc(CN(CCO)c4ccccc4)cc32)n1` had an EC50 of 3.16 nM. In series [2], the pCC50 is reported as less than 4.

As to `Cc1cccc(N(CCO)Cc2ccc3nc(NCCCN4CCOCC4)n(Cc4nc(C)ccc4O)c3c2)c1`, the EC50 in series [1] is 0.501 nM. Further, the pCC50 in series [2] is given as 5.

In turn, `CCCCNc1nc2ccc(CNc3cc(C)cc(C)c3)cc2n1Cc1nc(C)ccc1O` had an EC50 in series [1] greater than 100000 nM. The compound also registered a negative logarithm of the CC50 (pCC50) in series [2] of 5.1.

`Cc1ccc(O)c(Cn2c(NCCCN3CCOCC3)nc3ccc(CNc4ccccc4CCCO)cc32)n1` gave an EC50 in series [1] of 0.251 nM. This compound had a negative logarithm of the CC50 (pCC50) in series [2] of 4.9.

The compound `Cc1cccc(NCc2ccc3nc(NCCCN4CCOCC4)n(Cc4nc(C)ccc4O)c3c2)c1` had an EC50 in series [1] of 2.51 nM. The pCC50 in series [2] stood at 4.9.

For the compound `Cc1ccc(O)c(Cn2c(NC3CCN(CC(N)C(C)C)CC3)nc3c(C)ccnc32)n1` (stereo unspecified), the EC50 in series [1] was 0.1 nM. The same compound gave a pCC50 in series [2] of 4.3.

With `Cc1cc(C)cc(N(CCO)Cc2ccc3nc(NC4CCN(C)CC4)n(Cc4nc(C)ccc4O)c3c2)c1`, a half-maximal response in series [1] (EC50) required 0.398 nM. In series [2], the pCC50 is 4.4.

In series [1], `Cc1cc(C)cc(NCc2ccc3nc(NC4CCN(CCO)CC4)n(Cc4nc(C)ccc4O)c3c2)c1` showed an EC50 of 1.58 nM. Moreover, the pCC50 in series [2] came to 4.5. The compound further had a half-life in series [3] of 84.9 h.

Regarding `Cc1cccc(CCc2ccc3nc(NC4CCN(CCN)CC4)n(Cc4nc(C)ccc4O)c3c2)c1`, the midpoint of the response in series [1], the EC50, lay at 1 nM. In addition, the pCC50 in series [2] stood at 4.9.

For the compound `Cc1cc(C)cc(N(CCCC(N)=O)Cc2ccc3nc(NCCCN4CCOCC4)n(Cc4nc(C)ccc4O)c3c2)c1`, a half-maximal effect in series [1] (EC50) was put at 0.251 nM. The compound also gave a pCC50 in series [2] of 4.7. Further, the half-life in series [3] is 10.4 h.

Compound `Cc1cc(C)cc(NCc2ccc3nc(NCCCN4CCOCC4)n(Cc4nc(C)ccc4O)c3c2)c1` showed an EC50 in series [1] of 1 nM. Moreover, the pCC50 in series [2] amounted to 5. In addition, the half-life in series [3] is 13.7 h.
